From ChEMBL document CHEMBL4177662, “Phosphamide-containing diphenylpyrimidine analogues (PA-DPPYs) as potent focal adhesion kinase (FAK) inhibitors with enhanced activity against pancreatic cancer cell lines” (Bioorg Med Chem, 2017)

Columns and labels:
[1] = molecular target: Tyrosine-protein kinase BTK (Homo sapiens) (UniProt Q06187); experiment: Inhibition of recombinant full length His-tagged human BTK cytoplasmic domain expressed in baculovirus expression system at 100 nM relative to control
Chain of Tyrosine-protein kinase BTK (Homo sapiens) (Q06187 whole entry, the tested form may be a part): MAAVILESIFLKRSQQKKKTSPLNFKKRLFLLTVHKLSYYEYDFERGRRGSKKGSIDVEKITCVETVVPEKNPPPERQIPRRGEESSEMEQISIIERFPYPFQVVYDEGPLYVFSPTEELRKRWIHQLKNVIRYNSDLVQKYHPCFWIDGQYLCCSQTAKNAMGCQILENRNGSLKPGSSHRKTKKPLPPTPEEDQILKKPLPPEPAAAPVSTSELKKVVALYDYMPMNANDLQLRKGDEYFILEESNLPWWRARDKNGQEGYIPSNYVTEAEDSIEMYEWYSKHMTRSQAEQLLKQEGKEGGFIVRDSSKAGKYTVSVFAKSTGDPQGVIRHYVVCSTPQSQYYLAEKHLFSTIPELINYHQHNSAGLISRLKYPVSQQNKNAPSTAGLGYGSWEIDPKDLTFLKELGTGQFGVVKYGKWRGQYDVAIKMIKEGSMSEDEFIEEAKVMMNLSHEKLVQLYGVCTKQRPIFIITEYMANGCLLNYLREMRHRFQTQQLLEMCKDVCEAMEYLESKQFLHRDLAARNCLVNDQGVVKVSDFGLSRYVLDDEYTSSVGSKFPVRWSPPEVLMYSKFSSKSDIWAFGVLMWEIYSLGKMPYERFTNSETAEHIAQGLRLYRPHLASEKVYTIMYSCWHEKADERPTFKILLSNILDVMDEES
In short: (§1)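 Percent inhibition of kinase activity at a single 100 nM test concentration, from an outsourced biochemical profiling screen.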

[2] = molecular target: T1, Tyrosine-protein kinase JAK3 (Homo sapiens) (UniProt P52333); experiment: Inhibition of recombinant GST-tagged human JAK3 catalytic domain (781 to 1124 residues) expressed in baculovirus expression system at 100 nM relative to control
T1 sequence (whole entry): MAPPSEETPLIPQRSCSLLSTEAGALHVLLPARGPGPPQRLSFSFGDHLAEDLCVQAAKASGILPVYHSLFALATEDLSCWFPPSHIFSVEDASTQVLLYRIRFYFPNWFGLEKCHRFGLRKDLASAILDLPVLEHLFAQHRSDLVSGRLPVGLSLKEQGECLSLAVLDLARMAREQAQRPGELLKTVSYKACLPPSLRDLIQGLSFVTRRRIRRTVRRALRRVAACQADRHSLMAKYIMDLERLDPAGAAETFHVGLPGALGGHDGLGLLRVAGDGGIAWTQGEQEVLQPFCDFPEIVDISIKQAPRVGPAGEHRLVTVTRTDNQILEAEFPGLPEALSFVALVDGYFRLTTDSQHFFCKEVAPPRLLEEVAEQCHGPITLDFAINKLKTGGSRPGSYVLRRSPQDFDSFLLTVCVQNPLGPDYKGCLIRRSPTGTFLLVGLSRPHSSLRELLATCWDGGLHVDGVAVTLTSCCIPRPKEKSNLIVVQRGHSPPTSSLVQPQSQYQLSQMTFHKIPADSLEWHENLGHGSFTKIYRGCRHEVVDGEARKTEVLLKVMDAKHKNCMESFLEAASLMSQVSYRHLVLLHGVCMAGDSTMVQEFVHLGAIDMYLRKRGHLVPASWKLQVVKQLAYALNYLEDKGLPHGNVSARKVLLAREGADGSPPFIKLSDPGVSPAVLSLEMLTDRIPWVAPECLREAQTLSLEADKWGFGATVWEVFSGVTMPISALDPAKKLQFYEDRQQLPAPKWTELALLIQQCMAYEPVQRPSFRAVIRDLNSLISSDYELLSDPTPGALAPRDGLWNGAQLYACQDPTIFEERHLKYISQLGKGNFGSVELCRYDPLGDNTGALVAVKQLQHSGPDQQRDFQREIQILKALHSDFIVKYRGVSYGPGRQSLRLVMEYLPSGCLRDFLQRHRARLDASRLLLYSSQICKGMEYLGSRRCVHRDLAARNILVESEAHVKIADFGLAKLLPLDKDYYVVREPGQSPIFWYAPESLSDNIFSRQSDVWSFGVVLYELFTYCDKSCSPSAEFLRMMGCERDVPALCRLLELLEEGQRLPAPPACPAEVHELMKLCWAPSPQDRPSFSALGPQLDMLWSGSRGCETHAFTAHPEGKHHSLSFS
In short: (§2)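 SelectScreen biochemical kinase profiling service; percent inhibition of each kinase at a single compound concentration of 100 nM.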

ASPC1 [3] = experiment: Induction of apoptosis in human Aspc-1 cells assessed as early apoptotic cells at 2.5 uM after 72 hrs by Annexin V-FITC/propidium iodide staining-based flow cytometry (reference value: 0%); type: functional
In short: (§3)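 AsPC-1 cells (3 to 5×10^5 per well) were treated with DMSO solvent control or compound for 72 h in medium with 5% FBS. Cells were then stained with Annexin V-FITC and propidium iodide and analysed by flow cytometry. One representative experiment shown.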

ASPC1 [4] = experiment: Cell cycle arrest in human Aspc-1 cells assessed as accumulation at G0/G1 phase at 5 uM after 72 hrs by propidium iodide staining-based flow cytometry (reference value: 39.41%); type: functional
ASPC1 [5] = experiment: Antiproliferative activity against human Aspc-1 cells assessed as cell viability at 4 uM after 48 hrs by MTT assay (reference value: 98.1%); type: functional; conditions: ASPC1, 48 h, read-out: Activity
ASPC1 [6] = experiment: Cell cycle arrest in human Aspc-1 cells assessed as accumulation at G2/M phase at 1 uM after 72 hrs by propidium iodide staining-based flow cytometry (reference value: 0.89%); type: functional
ASPC1 [7] = experiment: Induction of apoptosis in human Aspc-1 cells assessed as necrotic cells at 5 uM after 72 hrs by Annexin V-FITC/propidium iodide staining-based flow cytometry (reference value: 0%); type: functional; in short: as §3
[8] = molecular target: T2, Aurora kinase A (Homo sapiens) (UniProt O14965); experiment: Inhibition of recombinant full length His-tagged human Aurora A expressed in baculovirus expression system at 100 nM relative to control; in short: as §1
T2 sequence (whole entry): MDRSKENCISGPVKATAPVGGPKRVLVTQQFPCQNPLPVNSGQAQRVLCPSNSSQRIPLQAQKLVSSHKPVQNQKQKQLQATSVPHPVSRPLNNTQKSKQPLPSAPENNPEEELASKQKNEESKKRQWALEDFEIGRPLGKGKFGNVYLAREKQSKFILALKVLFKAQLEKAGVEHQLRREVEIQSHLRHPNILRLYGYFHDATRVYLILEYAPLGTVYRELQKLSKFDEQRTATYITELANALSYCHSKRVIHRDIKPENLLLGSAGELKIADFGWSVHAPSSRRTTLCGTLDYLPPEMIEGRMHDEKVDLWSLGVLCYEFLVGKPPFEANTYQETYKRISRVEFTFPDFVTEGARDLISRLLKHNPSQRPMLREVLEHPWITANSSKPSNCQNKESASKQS

ASPC1 [9] = experiment: Induction of apoptosis in human Aspc-1 cells assessed as necrotic cells at 10 uM after 72 hrs by Annexin V-FITC/propidium iodide staining-based flow cytometry (reference value: 0%); type: functional; in short: as §3
[10] = molecular target: Tyrosine-protein kinase receptor UFO (Homo sapiens) (UniProt P30530); experiment: Inhibition of GST-tagged human AXL (473 end residues) at 100 nM relative to control; in short: as §2
Chain of Tyrosine-protein kinase receptor UFO (Homo sapiens) (P30530 whole entry): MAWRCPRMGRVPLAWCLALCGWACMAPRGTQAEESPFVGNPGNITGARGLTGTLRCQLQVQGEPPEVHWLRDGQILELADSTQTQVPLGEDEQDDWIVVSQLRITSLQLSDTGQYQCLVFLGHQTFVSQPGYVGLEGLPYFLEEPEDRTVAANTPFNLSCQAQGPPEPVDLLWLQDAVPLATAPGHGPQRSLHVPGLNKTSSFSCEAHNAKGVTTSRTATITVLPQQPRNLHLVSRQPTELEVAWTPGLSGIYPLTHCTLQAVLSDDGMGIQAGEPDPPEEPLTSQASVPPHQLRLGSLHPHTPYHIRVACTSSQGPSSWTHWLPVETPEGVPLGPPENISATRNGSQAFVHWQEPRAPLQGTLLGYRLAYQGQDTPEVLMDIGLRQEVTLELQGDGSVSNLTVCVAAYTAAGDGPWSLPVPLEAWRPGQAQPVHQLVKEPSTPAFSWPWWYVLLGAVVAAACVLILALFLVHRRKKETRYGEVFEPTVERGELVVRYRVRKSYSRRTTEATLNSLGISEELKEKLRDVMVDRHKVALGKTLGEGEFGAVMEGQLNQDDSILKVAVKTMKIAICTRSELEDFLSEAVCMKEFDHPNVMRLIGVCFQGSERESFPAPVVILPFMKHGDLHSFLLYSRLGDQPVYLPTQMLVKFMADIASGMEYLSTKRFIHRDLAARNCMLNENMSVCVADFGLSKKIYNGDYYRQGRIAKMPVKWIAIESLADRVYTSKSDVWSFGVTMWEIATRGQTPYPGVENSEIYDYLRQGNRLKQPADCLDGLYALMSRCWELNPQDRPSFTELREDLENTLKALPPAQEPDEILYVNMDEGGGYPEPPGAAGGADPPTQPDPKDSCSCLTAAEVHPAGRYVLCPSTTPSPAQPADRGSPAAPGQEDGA

ASPC1 [11] = experiment: Cell cycle arrest in human Aspc-1 cells assessed as accumulation at G0/G1 phase at 1 uM after 72 hrs by propidium iodide staining-based flow cytometry (reference value: 39.41%); type: functional
ASPC1 [12] = experiment: Antiproliferative activity against human Aspc-1 cells assessed as cell viability at 0.5 uM after 24 hrs by MTT assay (reference value: 100%); type: functional; conditions: ASPC1, 24 h, read-out: Activity
Focal adhesion kinase 1 = Focal adhesion kinase 1 (Homo sapiens, UniProt Q05397); experiment: Inhibition of recombinant human N-terminal His-tagged FAK cytoplasmic domain (393 to 698 residues) expressed in baculovirus infected sf9 cells assessed as reduction in autophosphorylation after 60 mins by ADP-Glo kinase assay
Chain of Focal adhesion kinase 1 (Q05397 whole entry, the tested form may be a part): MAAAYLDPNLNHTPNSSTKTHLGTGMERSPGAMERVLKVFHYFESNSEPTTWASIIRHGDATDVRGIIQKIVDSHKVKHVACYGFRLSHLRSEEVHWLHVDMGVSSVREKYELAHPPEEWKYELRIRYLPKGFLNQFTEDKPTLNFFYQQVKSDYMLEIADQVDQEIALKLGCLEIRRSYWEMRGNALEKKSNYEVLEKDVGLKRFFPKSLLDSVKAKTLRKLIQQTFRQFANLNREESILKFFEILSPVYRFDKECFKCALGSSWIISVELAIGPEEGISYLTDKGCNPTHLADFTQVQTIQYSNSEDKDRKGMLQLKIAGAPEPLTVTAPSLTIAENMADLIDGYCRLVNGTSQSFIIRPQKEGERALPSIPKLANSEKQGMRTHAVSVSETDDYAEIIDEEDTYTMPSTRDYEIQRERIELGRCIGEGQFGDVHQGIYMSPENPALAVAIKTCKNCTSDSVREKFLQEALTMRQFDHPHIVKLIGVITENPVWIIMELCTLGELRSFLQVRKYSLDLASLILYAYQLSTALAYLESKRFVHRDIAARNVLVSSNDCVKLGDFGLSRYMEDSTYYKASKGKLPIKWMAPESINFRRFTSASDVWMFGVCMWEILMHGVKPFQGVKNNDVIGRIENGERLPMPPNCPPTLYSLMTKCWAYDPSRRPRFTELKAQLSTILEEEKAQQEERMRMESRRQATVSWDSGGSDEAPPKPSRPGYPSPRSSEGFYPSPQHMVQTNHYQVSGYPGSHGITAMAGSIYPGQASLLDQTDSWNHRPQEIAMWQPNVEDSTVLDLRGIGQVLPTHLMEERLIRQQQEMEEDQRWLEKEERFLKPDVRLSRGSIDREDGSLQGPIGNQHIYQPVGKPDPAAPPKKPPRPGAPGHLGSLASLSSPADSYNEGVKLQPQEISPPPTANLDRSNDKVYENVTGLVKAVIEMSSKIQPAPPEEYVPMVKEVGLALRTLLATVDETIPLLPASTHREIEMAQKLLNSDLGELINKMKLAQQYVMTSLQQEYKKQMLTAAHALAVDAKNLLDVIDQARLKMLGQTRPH
In short: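 ADP-Glo luminescence assay. The kinase reaction ran in 1× kinase buffer with compound at 1 to 200 nM, for 60 min at room temperature. ADP-Glo reagent was then added to stop the reaction and deplete leftover ATP (40 min, room temperature). Detection reagent converted ADP to ATP for luciferase read-out (30 min). IC50 from curve fitting, mean ± SE of three independent experiments.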

[13] = molecular target: Protein-tyrosine kinase 2-beta (Homo sapiens) (UniProt Q14289); experiment: Inhibition of recombinant full length GST-tagged human PYK2 cytoplasmic domain expressed in baculovirus expression system at 100 nM relative to control; in short: as §2
Chain of Protein-tyrosine kinase 2-beta (Homo sapiens) (Q14289 whole entry, looked up, the tested form may be a part): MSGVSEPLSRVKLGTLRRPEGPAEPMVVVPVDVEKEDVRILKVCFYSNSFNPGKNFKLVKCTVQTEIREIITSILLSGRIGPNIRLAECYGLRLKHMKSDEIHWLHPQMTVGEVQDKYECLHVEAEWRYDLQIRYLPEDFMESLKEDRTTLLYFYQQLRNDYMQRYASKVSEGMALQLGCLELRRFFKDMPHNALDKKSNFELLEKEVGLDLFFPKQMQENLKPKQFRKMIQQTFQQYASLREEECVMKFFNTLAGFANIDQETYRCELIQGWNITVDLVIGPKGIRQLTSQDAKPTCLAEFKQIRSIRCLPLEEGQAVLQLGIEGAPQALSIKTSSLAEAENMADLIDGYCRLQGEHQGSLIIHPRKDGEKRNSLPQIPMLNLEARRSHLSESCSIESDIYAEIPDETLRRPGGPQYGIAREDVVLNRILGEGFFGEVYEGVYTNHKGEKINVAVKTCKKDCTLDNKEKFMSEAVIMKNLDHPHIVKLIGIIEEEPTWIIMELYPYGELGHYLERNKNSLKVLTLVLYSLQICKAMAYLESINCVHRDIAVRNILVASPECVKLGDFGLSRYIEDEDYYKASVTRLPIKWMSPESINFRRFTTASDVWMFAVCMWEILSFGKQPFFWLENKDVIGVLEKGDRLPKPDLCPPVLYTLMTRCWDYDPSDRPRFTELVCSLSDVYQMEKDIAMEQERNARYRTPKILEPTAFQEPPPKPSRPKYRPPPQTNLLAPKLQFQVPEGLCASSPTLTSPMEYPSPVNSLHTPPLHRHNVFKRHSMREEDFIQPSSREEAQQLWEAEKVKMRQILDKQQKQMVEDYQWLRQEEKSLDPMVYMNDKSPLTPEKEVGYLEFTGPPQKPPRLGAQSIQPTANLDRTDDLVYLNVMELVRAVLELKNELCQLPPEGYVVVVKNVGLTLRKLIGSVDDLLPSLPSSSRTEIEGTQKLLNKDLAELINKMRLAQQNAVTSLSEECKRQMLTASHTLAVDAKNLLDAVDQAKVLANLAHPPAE

CCOP(=O)(CCCOc1ccc(Nc2ncc([N+](=O)[O-])c(Nc3ccccc3C(=O)NC)n2)cc1)N1CCOCC1 (centres undefined)
inhibition [1]: 33%
inhibition [2]: 26%
Activity (ASPC1 [3]): 21%
Activity (ASPC1 [4]): 40.06%
viability at 4 µM (ASPC1 [5]): 47.7%
Activity (ASPC1 [6]): 13%
Activity (ASPC1 [7]): 3.3%
inhibition [8]: 48%
Activity (ASPC1 [9]): 0.4%
inhibition [10]: 60%
Activity (ASPC1 [11]): 38.6%
viability at 0.5 µM (ASPC1 [12]): 99.4%
IC50 (Focal adhesion kinase 1): 4.65 nM
inhibition [13]: 71%
